Assay results as given in ChEMBL document CHEMBL4825703, “Investigation of 3-sulfamoyl coumarins against cancer-related IX and XII isoforms of human carbonic anhydrase as well as cancer cells leads to the discovery of 2-oxo-2H-benzo[h]chromene-3-sulfonamide - A new caspase-activating proapoptotic agent” (Eur J Med Chem, 2021).
pIC50, pKi: −log10 of the molar value. Calls of active or inactive are those of the source. The rule behind the calls is not given here.

How the values were obtained:
[1] = Antiproliferative activity against human WI-26 AV4 cells assessed as reduction in cell viability measured after 72 hrs by MTT assay; settings: WI26VA4, 72 h
hTERT-BJ [2] = assay: Cytotoxicity against human TERT-Bj-5ta cells assessed as reduction in cell viability at measured after 24 hrs under CoCl2- induced hypoxic condition by MTT assay; type: cell-based
[3] = Antiproliferative activity against human WI-26 AV4 cells assessed as reduction in cell viability measured after 24 hrs by MTT assay; settings: WI-26 AV4, 24 h
A-431 [4] = assay: Antiproliferative activity against human A-431 cells assessed as reduction in cell viability measured after 48 hrs by MTT assay; settings: A-431, 48 h
A-431 [5] = assay: Antiproliferative activity against human A-431 cells assessed as reduction in cell viability measured after 24 hrs by MTT assay; settings: A-431, 24 h
Carbonic anhydrase 9 = Carbonic anhydrase 9 (Homo sapiens, UniProt Q16790); assay: Inhibition of human carbonic anhydrase 9 assessed as inhibition constant incubated for 15 mins prior to testing by phenol red based stopped-flow CO2 hydration assay
[6] = Antiproliferative activity against human WI-26 AV4 cells assessed as reduction in cell viability measured after 48 hrs by MTT assay; settings: WI-26 AV4, 48 h
A-431 [7] = assay: Antiproliferative activity against human A-431 cells assessed as reduction in cell viability measured after 72 hrs by MTT assay; settings: A-431, 72 h
A-431 [8] = assay: Antiproliferative activity against human A-431 cells assessed as cell survival rate at 300 uM measured after 24 hrs under CoCl2-induced hypoxic condition by MTT assay relative to control; type: functional; settings: read-out: Survival
Summary of the method: (§1)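 MTT end-point assay. MTT (5 mg/mL in PBS) added for 4 h, formazan dissolved in DMSO, absorbance read at 560 nm. Viability given as % of untreated control (100%); mean ± SEM of three experiments.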

RT-4 = assay: Antiproliferative activity against human RT-4 cells assessed as cell survival rate at 300 uM measured after 24 hrs under CoCl2-induced hypoxic condition by MTT assay relative to control; type: functional; settings: read-out: Survival; summary of the method: as §1
U-87 MG [9] = assay: Antiproliferative activity against human U-87 MG cells assessed as cell growth inhibition at 30 to 100 uM measured after 24 hrs under CoCl2-induced hypoxic condition by MTT assay; type: functional, cell-based; settings: U-87MG ATCC, dose 30-100 µM
hTERT-BJ [10] = assay: Cytotoxicity against human TERT-Bj-5ta cells assessed as reduction in cell viability at 300 uM measured after 24 hrs under CoCl2- induced hypoxic condition by MTT assay relative to control; type: cell-based
U-87 MG [11] = assay: Antiproliferative activity against human U-87 MG cells assessed as cell survival rate at 300 uM measured after 24 hrs under CoCl2-induced hypoxic condition by MTT assay relative to control; type: functional, U-87MG ATCC; settings: read-out: Survival; summary of the method: as §1

pKi (Carbonic anhydrase 9) | SMILES | growth inhibition (GI) (U-87 MG [9]) | Activity (hTERT-BJ [10]) [%] | further results
7.18 | NS(=O)(=O)c1cc2cc(O)ccc2oc1=O | inactive | 65.75 | –
7.19 | NS(=O)(=O)c1cc2ccccc2oc1=O | inactive | – | –
7.49 | NS(=O)(=O)c1cc2cc(F)ccc2oc1=O | inactive | – | –

The next lines start with the compound.

SMILES | pKi (Carbonic anhydrase 9) | growth inhibition (GI) (U-87 MG [9]) | Activity (hTERT-BJ [10]) [%] | further results
NS(=O)(=O)c1cc2cc(Br)ccc2oc1=O | 6.50 | inactive | – | pIC50 [1]: 4.67; Activity (hTERT-BJ [2]): Non-Toxic; pIC50 [3]: 4.12; pIC50 (A-431 [4]): 4.61; pIC50 (A-431 [5]): 4.42; pIC50 [6]: 4.38; pIC50 (A-431 [7]): 4.31; viability at 300 µM (A-431 [8]): 39.3%; viability at 300 µM (RT-4): 19.7%
COc1cccc2oc(=O)c(S(N)(=O)=O)cc12 | 5.53 | inactive | – | –
COc1ccc2oc(=O)c(S(N)(=O)=O)cc2c1 | 7.24 | inactive | 70.97 | –
NS(=O)(=O)c1cc2cccc(O)c2oc1=O | 7.01 | inactive | 54.76 | viability at 300 µM (U-87 MG [11]): 67.7%; viability at 300 µM (RT-4): 19.7%
COc1cccc2cc(S(N)(=O)=O)c(=O)oc12 | 7.06 | inactive | – | –
NS(=O)(=O)c1cc2cccc(F)c2oc1=O | 7.39 | inactive | – | viability at 300 µM (U-87 MG [11]): 57.9%
